This passage reports Activity results from ChEMBL document CHEMBL4152346, “Sulfonamido-2-arylbenzoxazole GroEL/ES Inhibitors as Potent Antibacterials against Methicillin-Resistant Staphylococcus aureus (MRSA)” (J Med Chem, 2018).

Active and inactive are the calls of the source. No rule for the calls is given here.

Format in all cases: functional, organism-based
The test system of assay [1] is Pseudomonas aeruginosa. In words: Antibacterial activity against Pseudomonas aeruginosa ATCC 10145 after 6 to 8 hrs. The essentials: (§1)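 Stagnant liquid-culture proliferation assay at 37°C in broth cation-adjusted with 25 mg/L Ca²⁺ and 12.5 mg/L Mg²⁺, with compounds stamped into the wells. […] OD600 turbidity was read at 6–8 h (K. pneumoniae, E. cloacae, P. aeruginosa) or 24 h (A. baumannii). EC50 came from non-linear regression, averaged in log form over replicates.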

The subject of assay [2] is Enterobacter cloacae. The assay can be described thus: Antibacterial activity against Enterobacter cloacae subsp. cloacae ATCC 13047 after 6 to 8 hrs. The essentials:
as §1

The subject of assay [3] is Acinetobacter baumannii. The assay can be described thus: Antibacterial activity against Acinetobacter baumannii ATCC 19606 after 24 hrs. The conditions noted are these: ATCC 19606 = CIP 70.34 = JCM 6841. The essentials: as §1
In assay [4] the test system is Klebsiella pneumoniae. The assay can be described thus: Antibacterial activity against Klebsiella pneumoniae ATCC 13883 after 6 to 8 hrs. The essentials: as §1

Take `O=S(=O)(Nc1ccc(-c2nc3cc(NS(=O)(=O)c4ccccc4O)ccc3o2)cc1)c1ccccc1O`: the outcome in assay [1], in assay [2], in assay [3] and in assay [4] was inactive.
Take `O=S(=O)(Nc1ccc(-c2nc3cc(NS(=O)(=O)c4ccc(F)cc4)ccc3o2)cc1)c1ccc(F)cc1`: the outcome in assay [1], in assay [2], in assay [3] and in assay [4] was inactive.
On to `O=S(=O)(Nc1ccc(-c2nc3cc(NS(=O)(=O)c4cccc(F)c4)ccc3o2)cc1)c1cccc(F)c1`, for which the outcome in assay [1], in assay [2], in assay [3] and in assay [4] was inactive.
With `O=S(=O)(Nc1ccc(-c2nc3cc(NS(=O)(=O)c4ccccc4)ccc3o2)cc1)c1ccccc1`, the outcome in assay [1], in assay [2], in assay [3] and in assay [4] was inactive.
`O=S(=O)(Nc1ccc(-c2nc3cc(NS(=O)(=O)c4cccc(Br)c4)ccc3o2)cc1)c1cccc(Br)c1`: the outcome in assay [1], in assay [2], in assay [3] and in assay [4] was inactive.
In the case of `Cc1cccc(S(=O)(=O)Nc2ccc(-c3nc4cc(NS(=O)(=O)c5cccc(C)c5)ccc4o3)cc2)c1`, the result in assay [1], in assay [2], in assay [3] and in assay [4] was inactive.
As for `Cc1ccccc1S(=O)(=O)Nc1ccc(-c2nc3cc(NS(=O)(=O)c4ccccc4C)ccc3o2)cc1`, the outcome in assay [1], in assay [2], in assay [3] and in assay [4] was inactive.
In the case of `N#Cc1ccc(S(=O)(=O)Nc2ccc(-c3nc4cc(NS(=O)(=O)c5ccc(C#N)cc5)ccc4o3)cc2)cc1`, the outcome in assay [1], in assay [2], in assay [3] and in assay [4] was inactive.
Turning to `Nc1cccc(S(=O)(=O)Nc2ccc(-c3nc4cc(NS(=O)(=O)c5cccc(N)c5)ccc4o3)cc2)c1`, the outcome in assay [1], in assay [2], in assay [3] and in assay [4] was inactive.
As for `O=C(O)c1cccc(S(=O)(=O)Nc2ccc(-c3nc4cc(NS(=O)(=O)c5cccc(C(=O)O)c5)ccc4o3)cc2)c1`, the outcome in assay [1], in assay [2], in assay [3] and in assay [4] was inactive.
`Cc1ccc(S(=O)(=O)Nc2ccc(-c3nc4cc(NS(=O)(=O)c5ccc(C)cc5)ccc4o3)cc2)cc1`: the outcome in assay [1], in assay [2], in assay [3] and in assay [4] was inactive.
For the compound `CCCS(=O)(=O)Nc1ccc(-c2nc3cc(NS(=O)(=O)CCC)ccc3o2)cc1`, the outcome in assay [1], in assay [2], in assay [3] and in assay [4] was inactive.
`O=[N+]([O-])c1ccccc1S(=O)(=O)Nc1ccc(-c2nc3cc(NS(=O)(=O)c4ccccc4[N+](=O)[O-])ccc3o2)cc1`: the outcome in assay [1], in assay [2], in assay [3] and in assay [4] was inactive.
With `O=S(=O)(Nc1ccc(-c2nc3cc(NS(=O)(=O)c4ccccc4C(F)(F)F)ccc3o2)cc1)c1ccccc1C(F)(F)F`, the result in assay [1], in assay [2], in assay [3] and in assay [4] was inactive.
With `Nc1ccc(S(=O)(=O)Nc2ccc(-c3nc4cc(NS(=O)(=O)c5ccc(N)cc5)ccc4o3)cc2)cc1`, the outcome in assay [1], in assay [2], in assay [3] and in assay [4] was inactive.
Consider `COc1ccc(S(=O)(=O)Nc2ccc(-c3nc4cc(NS(=O)(=O)c5ccc(OC)cc5)ccc4o3)cc2)cc1`, for which the result in assay [1], in assay [2], in assay [3] and in assay [4] was inactive.
As for `O=S(=O)(Nc1ccc2oc(-c3ccc(NS(=O)(=O)c4ccc5ncsc5c4)cc3)nc2c1)c1ccc2scnc2c1`, the result in assay [1], in assay [2], in assay [3] and in assay [4] was inactive.
In the case of `O=S(=O)(Nc1ccc(-c2nc3cc(NS(=O)(=O)c4cccc5nsnc45)ccc3o2)cc1)c1cccc2nsnc12`, the result in assay [1], in assay [2], in assay [3] and in assay [4] was inactive.
Turning to `O=[N+]([O-])c1cccc(S(=O)(=O)Nc2ccc(-c3nc4cc(NS(=O)(=O)c5cccc([N+](=O)[O-])c5)ccc4o3)cc2)c1`, the result in assay [1], in assay [2], in assay [3] and in assay [4] was inactive.
Turning to `O=S(=O)(Nc1ccc(-c2nc3cc(NS(=O)(=O)c4ccc(O)cc4)ccc3o2)cc1)c1ccc(O)cc1`, the outcome in assay [1], in assay [2], in assay [3] and in assay [4] was Active.
Turning to `O=S(=O)(Nc1ccc(-c2nc3cc(NS(=O)(=O)c4ccccc4F)ccc3o2)cc1)c1ccccc1F`, the result in assay [1], in assay [2], in assay [3] and in assay [4] was inactive.
As to `N#Cc1ccccc1S(=O)(=O)Nc1ccc(-c2nc3cc(NS(=O)(=O)c4ccccc4C#N)ccc3o2)cc1`, the result in assay [1], in assay [2], in assay [3] and in assay [4] was inactive.
Turning to `O=S(=O)(Nc1ccc(-c2nc3cc(NS(=O)(=O)c4cccc(O)c4)ccc3o2)cc1)c1cccc(O)c1`, the outcome in assay [1], in assay [2], in assay [3] and in assay [4] was inactive.
With `O=S(=O)(Nc1ccc(-c2nc3cc(NS(=O)(=O)c4ccc5ccccc5c4)ccc3o2)cc1)c1ccc2ccccc2c1`, the outcome in assay [1], in assay [2], in assay [3] and in assay [4] was inactive.
As to `COC(=O)c1ccccc1S(=O)(=O)Nc1ccc(-c2nc3cc(NS(=O)(=O)c4ccccc4C(=O)OC)ccc3o2)cc1`, the outcome in assay [1], in assay [2], in assay [3] and in assay [4] was inactive.
